Results published in ChEMBL document CHEMBL1240503, “Design, synthesis and biological evaluation of new (E)- and (Z)-1,2,3-triaryl-2-propen-1-ones as selective COX-2 inhibitors” (Eur J Med Chem, 2010).

What follows are molecules tested against T1, Prostaglandin G/H synthase 1 (Ovis aries, UniProt P05979) (assay: Inhibition of ovine COX1 by chemiluminescence assay).
T1 sequence (P05979 whole entry): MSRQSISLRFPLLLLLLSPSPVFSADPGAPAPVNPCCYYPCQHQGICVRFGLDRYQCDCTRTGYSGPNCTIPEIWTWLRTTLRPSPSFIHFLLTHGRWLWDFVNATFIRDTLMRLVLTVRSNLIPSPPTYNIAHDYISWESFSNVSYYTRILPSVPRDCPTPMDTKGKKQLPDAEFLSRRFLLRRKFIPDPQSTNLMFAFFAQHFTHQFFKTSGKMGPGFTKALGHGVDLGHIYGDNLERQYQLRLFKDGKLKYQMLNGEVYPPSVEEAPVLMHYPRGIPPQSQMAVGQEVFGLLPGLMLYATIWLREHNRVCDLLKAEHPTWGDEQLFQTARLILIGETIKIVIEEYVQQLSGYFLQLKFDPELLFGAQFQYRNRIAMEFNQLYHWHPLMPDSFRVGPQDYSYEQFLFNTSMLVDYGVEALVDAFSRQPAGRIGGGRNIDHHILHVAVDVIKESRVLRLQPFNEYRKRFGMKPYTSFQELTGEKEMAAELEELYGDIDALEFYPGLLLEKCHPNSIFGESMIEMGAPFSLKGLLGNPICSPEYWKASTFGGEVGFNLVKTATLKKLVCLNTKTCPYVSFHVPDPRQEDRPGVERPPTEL
How it was run: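 Enzyme activity read as arachidonate-induced luminescence, taken as a real-time index of COX catalytic turnover; inhibition measured as loss of this luminescence signal.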
Molecule `CS(=O)(=O)c1ccc(C(=O)/C(=C/c2ccccc2)c2ccccc2)cc1` has an IC50 of 13.3 µM.
With `CS(=O)(=O)c1ccc(C(=O)/C(=C\c2ccccc2)c2ccccc2)cc1` the IC50 was 14.3 µM.
For `CS(=O)(=O)c1ccc(C(=O)/C(=C/c2ccc(F)cc2)c2ccccc2)cc1`, the IC50 was 12.6 µM.
`CS(=O)(=O)c1ccc(C(=O)/C(=C\c2ccc(F)cc2)c2ccccc2)cc1` was tested, and the IC50 was 30.9 µM.
`Cc1ccc(/C=C(/C(=O)c2ccc(S(C)(=O)=O)cc2)c2ccccc2)cc1` was tested, and the IC50 was 10.4 µM.
Molecule `Cc1ccc(/C=C(\C(=O)c2ccc(S(C)(=O)=O)cc2)c2ccccc2)cc1` has an IC50 of 12.2 µM.
`COc1ccc(/C=C(/C(=O)c2ccc(S(C)(=O)=O)cc2)c2ccccc2)cc1` showed an IC50 of 10.7 µM.
In the case of `COc1ccc(/C=C(\C(=O)c2ccc(S(C)(=O)=O)cc2)c2ccccc2)cc1`, the IC50 is reported as 18.4 µM.
Work on `CS(=O)(=O)c1ccc(C(=O)/C(=C/c2ccc(O)cc2)c2ccccc2)cc1` yielded an IC50 of 14.4 µM.
With `CS(=O)(=O)c1ccc(C(=O)/C(=C/c2cccs2)c2ccccc2)cc1` the IC50 was 13.1 µM.
Work on `CS(=O)(=O)c1ccc(C(=O)C(=Cc2ccncc2)c2ccccc2)cc1` (mixture of isomers) yielded an IC50 of 12.4 µM.
